# Assay results reported in article PMC7673712 (Science Advances, 2020).
# Experiments:
# [1] = HNO release half-life of IL-NONOates in PBS, UV absorbance decay at 330 nm; type: physicochemical; details: IL-NONOate formed from the IL; 37°C, pH 7.4, 0.01 M phosphate buffer (PBS)
# [2] = NO absorption by ILs, gravimetric method; type: physicochemical; details: 30°C until full absorption
# Summary of the method: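 The system was purged with N2 (60 ml/min, 30 min). NO at atmospheric pressure was then bubbled at about 20 ml/min through about 1 g of test compound held in a metal block at 30°C. Uptake was weighed at regular intervals on a balance (±0.0001 g) until absorption was complete, and expressed as mol NO per mol compound.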
# [3] = ITC binding of ILs to cardiolipin; details: compared with [Ch][Tau] or [EMIm][APA]
# Summary of the method: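 Isothermal titration calorimetry at 25°C. An aqueous solution of test compound in the syringe was titrated into aqueous 18:1 cardiolipin in the sample cell. One small injection was followed by 28 larger injections, each lasting 10 s, with 120 s between injections and stirring at 1001 rpm. The binding constant was obtained from analysis of the calorimetric data.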
# [4] = system: CT-26 cells and MCF-7 cells; assay: Cellular RNS detection, red fluorescent dye, microscopy and flow cytometry; type: cell-based; details: after 4 hours of treatment, CT-26 and MCF-7 cells
# Summary of the method: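 CT-26 and MCF-7 cells (RPMI 1640, 10% FBS, 37°C, 5% CO2) grown in 24-well plates were preloaded with NO detection reagent for 2 h under normal culture conditions. The reagent was removed, and cells were exposed to test compound for 1, 2 or 4 h, with a commercial HNO donor as positive control. Cells were washed once, and red fluorescence was imaged by inverted fluorescence microscopy.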
# CT-26 cells = assay: Cellular GSH quantitative analysis; type: cell-based; details: 1.0 mM, 0.5 and 2 hours
# Summary of the method: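 CT-26 cells (RPMI 1640, 10% FBS, 37°C, 5% CO2) seeded in 24-well plates at 40,000 cells/well for 18 h. Medium replaced with serum-free medium containing test compound at various concentrations. After 0.5 or 2 h the cells were lysed and intracellular GSH was measured with a GSH/GSSG assay kit.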
Compound,t1/2 (HNO release half-life) [1] [h],Absorption capacity [2],further results
CCn1cc[n+](C)c1.NCCCS(=O)(=O)[O-] [[EMIm][APS]],16,2.79 mol NO per mol of IL,
C[N+](C)(C)CCO.NCCC(=O)[O-] [[Ch][APA]],17.68,1.70 mol NO per mol of IL,"binding constant with CL, comparison [3]: significantly higher"
C1CCC2=NCCCN2CC1.NCCS(=O)(=O)O [[DBU][Tau]],,2.79 mol NO per mol of IL,
CCn1cc[n+](C)c1.NCS(=O)(=O)[O-] [[EMIm][AMS]],5.4,1.38 mol NO per mol of IL,
C[N+](C)(C)CCO.NCCS(=O)(=O)[O-] [[Ch][Tau]],,1.67 mol NO per mol of IL,
CCCCCCCCCCCCCC[P+](CCCCCC)(CCCCCC)CCCCCC.NCCS(=O)(=O)[O-] [[P66614][Tau]],5.42,3.33 mol NO per mol of IL,
CCn1cc[n+](C)c1.NCCC(=O)[O-] [[EMIm][APA]],16.6,2.11 mol NO per mol of IL,
C[N+](C)(CCO)CCO.NCCS(=O)(=O)[O-] [[HEMN][Tau]],,2.51 mol NO per mol of IL,
"[Na+].[Na+].[O-][N+]([O-])=NO [AS, Na2N2O3]",,,intracellular RNS level [4]: failed to achieve this goal; intracellular GSH levels (CT-26 cells): restoration of GSH
CCn1cc[n+](C)c1.NCCS(=O)(=O)[O-] [[EMIm][Tau]],,2.28 mol NO per mol of IL,
